Data from ChEMBL document CHEMBL1250463, “N(epsilon)-Modified lysine containing inhibitors for SIRT1 and SIRT2” (Bioorg Med Chem, 2010).

Legend:
[1] = target: T1, NAD-dependent protein deacetylase sirtuin-1 (Homo sapiens) (UniProt Q96EB6); experiment: Inhibition of GST-SIRT1 at 200 uM after 1 hr by Fluor de Lys fluorescence assay
T1 sequence (whole entry): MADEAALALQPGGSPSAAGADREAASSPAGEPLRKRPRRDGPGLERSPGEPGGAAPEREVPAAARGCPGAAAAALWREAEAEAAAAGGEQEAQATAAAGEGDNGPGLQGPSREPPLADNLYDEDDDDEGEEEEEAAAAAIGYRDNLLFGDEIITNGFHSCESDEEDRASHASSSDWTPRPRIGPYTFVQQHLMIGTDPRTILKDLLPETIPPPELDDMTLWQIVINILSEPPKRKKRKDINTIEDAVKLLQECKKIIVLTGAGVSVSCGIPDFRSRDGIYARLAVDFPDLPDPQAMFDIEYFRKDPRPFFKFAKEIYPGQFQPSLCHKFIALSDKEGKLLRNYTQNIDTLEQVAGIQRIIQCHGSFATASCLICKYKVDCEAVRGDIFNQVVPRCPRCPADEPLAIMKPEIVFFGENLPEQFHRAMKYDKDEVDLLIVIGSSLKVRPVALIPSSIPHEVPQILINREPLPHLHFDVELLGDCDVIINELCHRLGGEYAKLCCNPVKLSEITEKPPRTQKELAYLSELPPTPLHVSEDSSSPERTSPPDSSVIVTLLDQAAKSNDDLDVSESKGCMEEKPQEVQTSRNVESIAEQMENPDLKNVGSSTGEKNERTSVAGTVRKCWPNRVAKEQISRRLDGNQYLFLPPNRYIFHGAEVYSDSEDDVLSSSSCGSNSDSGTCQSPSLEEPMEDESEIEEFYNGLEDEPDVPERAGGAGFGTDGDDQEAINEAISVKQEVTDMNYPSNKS
Method in brief: (§1)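 Recombinant GST-SIRT1 with Fluor de Lys acetylated SIRT1 peptide substrate at 70% of its Km, plus NAD+, in HDAC assay buffer with 1 mg/ml BSA. Buffer, substrate, NAD+ and compound in DMSO (2.5 in 50 total) were preincubated 5 min at rt. Enzyme addition started the reaction, run 1 h at 37 °C. Developer plus 2 mM nicotinamide was then added for 45 min at 37 °C before fluorescence read-out.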

[2] = target: T2, NAD-dependent protein deacetylase sirtuin-2 (Homo sapiens) (UniProt Q8IXJ6); experiment: Inhibition of GST-SIRT2 at 200 uM after 1 hr by Fluor de Lys fluorescence assay
T2 sequence (whole entry): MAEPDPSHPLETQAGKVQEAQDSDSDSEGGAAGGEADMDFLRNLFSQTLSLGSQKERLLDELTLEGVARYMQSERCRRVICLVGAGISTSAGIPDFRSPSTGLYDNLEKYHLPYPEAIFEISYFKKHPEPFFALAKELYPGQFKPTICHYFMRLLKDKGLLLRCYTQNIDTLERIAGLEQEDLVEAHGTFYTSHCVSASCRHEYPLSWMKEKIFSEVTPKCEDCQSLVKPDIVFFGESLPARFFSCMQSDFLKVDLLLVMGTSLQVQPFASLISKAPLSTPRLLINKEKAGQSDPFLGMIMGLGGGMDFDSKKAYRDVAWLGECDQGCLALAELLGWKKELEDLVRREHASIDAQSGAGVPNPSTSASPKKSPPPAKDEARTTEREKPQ
Method in brief: (§2)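 Recombinant GST-SIRT2 with Fluor de Lys acetylated SIRT2 peptide substrate at 70% of its Km, plus NAD+, in HDAC assay buffer with 1 mg/ml BSA. Compound or DMSO was preincubated 5 min at rt with buffer, substrate and NAD+. Enzyme was added to start the reaction, run 1 h at 37 °C. Developer with 2 mM nicotinamide followed for 45 min at 37 °C, then fluorescence was read.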

[3] = target: T3, NAD-dependent protein deacetylase sirtuin-1 (Homo sapiens, UniProt Q96EB6); experiment: Inhibition of GST-SIRT1 after 1 hr by Fluor de Lys fluorescence assay; method in brief: as §1
T3 sequence (Q96EB6 whole entry): T1 sequence (whole entry)

[4] = target: T4, NAD-dependent protein deacetylase sirtuin-2 (Homo sapiens, UniProt Q8IXJ6); experiment: Inhibition of GST-SIRT2 after 1 hr by Fluor de Lys fluorescence assay; method in brief: as §2
T4 sequence (Q8IXJ6 whole entry): T2 sequence (whole entry)

Row | Compound | inhibition [1] [%] | inhibition [2] [%] | IC50 [3] [µM] | IC50 [4] [µM]
1 | CC(C)(C)OC(=O)NCCCC[C@H](NC(=O)OCc1ccccc1)C(=O)Nc1ccccc1 | 6 | 13 | – | –
2 | COC(=O)[C@H](C)NC(=O)[C@H](CCCCNC(=O)c1ccccn1)NC(=O)[C@H](C)NC(C)=O | 4 | 0 | – | –
3 | COC(=O)[C@H](C)NC(=O)[C@H](CCCCNS(C)(=O)=O)NC(=O)[C@H](C)NC(C)=O | 17 | 8 | – | –
4 | COC(=O)[C@H](C)NC(=O)[C@H](CCCCNC(=O)C=C(C)C)NC(=O)[C@H](C)NC(C)=O | 78 | 74 | 46 | 69
5 | CC(=O)NCCCC[C@H](NC(=O)[C@H](C)NC(C)=O)C(=O)N[C@@H](C)C(=O)O | 62 | 42 | 122 | 223
6 | CNC(=O)[C@H](C)NC(=O)[C@H](CCCCNC(=O)c1ccc[nH]1)NC(=O)[C@H](C)NC(C)=O | 36 | 26 | – | –
7 | COC(=O)[C@H](C)NC(=O)[C@H](CCCCNC(=O)CBr)NC(=O)[C@H](C)NC(C)=O | 48 | 16 | 1770 | –
8 | COC(=O)[C@H](C)NC(=O)[C@H](CCCCNC(=O)c1ccccc1)NC(=O)[C@H](C)NC(C)=O | 12 | 14 | – | –
9 | COC(=O)[C@H](C)NC(=O)[C@H](CCCCNS(=O)(=O)C(F)(F)F)NC(=O)[C@H](C)NC(C)=O | 15 | 4 | – | –
10 | COC(=O)[C@H](C)NC(=O)[C@H](CCCCNC(=O)Cc1cccnc1)NC(=O)[C@H](C)NC(C)=O | 10 | 0 | – | –
11 | COC(=O)[C@H](C)NC(=O)[C@H](CCCCNC(C)=O)NC(=O)[C@H](C)NC(C)=O | 39 | 57 | 268 | 180
12 | COC(=O)[C@H](C)NC(=O)[C@H](CCCCNC(=O)Cc1ccccn1)NC(=O)[C@H](C)NC(C)=O | 26 | 21 | – | –
13 | CC(=O)N[C@@H](C)C(=O)N[C@@H](CCCCNC(=O)C=C(C)C)C(=O)N[C@@H](C)C(=O)O | 95 | 52 | 11 | 77
14 | COC(=O)[C@H](C)NC(=O)[C@H](CCCCNC(=O)CCl)NC(=O)[C@H](C)NC(C)=O | 19 | 8 | – | –
15 | CC(=[Se])NCCCC[C@H](NC(=O)OCc1ccccc1)C(=O)Nc1ccccc1 | 98 | 99 | 1.8 | 2.7
16 | CC(=O)N[C@@H](C)C(=O)N[C@@H](CCCCNC(=O)/C=C(/C)C(F)(F)F)C(=O)N[C@@H](C)C(=O)O | 33 | 20 | – | –
17 | CNC(=O)[C@H](C)NC(=O)[C@H](CCCCNC(=O)C=C(C)C)NC(=O)[C@H](C)NC(C)=O | 96 | 95 | 6.1 | 23
18 | CP(C)(=S)NCCCC[C@H](NC(=O)OCc1ccccc1)C(=O)Nc1ccccc1 | 10 | 27 | – | –

Row | Compound | inhibition [1] [%] | inhibition [2] [%] | IC50 [3] [µM] | IC50 [4] [µM]
19 | COC(=O)[C@H](C)NC(=O)[C@H](CCCCNS(=O)(=O)c1ccc(C)cc1)NC(=O)[C@H](C)NC(C)=O | 1 | 0 | – | –
20 | COC(=O)[C@H](C)NC(=O)[C@H](CCCCNS(=O)(=O)c1ccc([N+](=O)[O-])cc1)NC(=O)[C@H](C)NC(C)=O | 0 | 5 | – | –
21 | COC(=O)[C@H](C)NC(=O)[C@H](CCCCNC(=O)OCc1ccccc1)NC(=O)[C@H](C)NC(C)=O | 11 | 3 | – | –
22 | COC(=O)[C@H](C)NC(=O)[C@H](CCCCNC(=O)C1=CCCCC1)NC(=O)[C@H](C)NC(C)=O | 33 | 54 | – | 129
23 | CNC(=O)[C@H](C)NC(=O)[C@H](CCCCNC(=O)c1cccn1C)NC(=O)[C@H](C)NC(C)=O | 23 | 41 | – | –
24 | COC(=O)NCCCC[C@H](NC(=O)[C@H](C)NC(C)=O)C(=O)N[C@@H](C)C(=O)OC | 8 | 0 | – | –
25 | CNC(=O)[C@H](C)NC(=O)[C@H](CCCCNC(C)=O)NC(=O)[C@H](C)NC(C)=O | 66 | 68 | 88 | 60
26 | COC(=O)[C@H](C)NC(=O)[C@H](CCCCNC(=O)C(C)(C)C)NC(=O)[C@H](C)NC(C)=O | 53 | 52 | 223 | 338
27 | CC(=O)N[C@@H](C)C(=O)N[C@@H](CCCCNC(C)=[Se])C(=O)N[C@@H](C)C(=O)O | 100 | 97 | 0.37 | 7.2
28 | COC(=O)[C@H](C)NC(=O)[C@H](CCCCNC(=O)c1cccnc1)NC(=O)[C@H](C)NC(C)=O | 9 | 2 | – | –
29 | CC(=O)N[C@@H](C)C(=O)N[C@@H](CCCCNC(=S)CC(C)C)C(=O)N[C@@H](C)C(=O)O | 100 | 99 | 0.7 | 3.6
30 | CC(=O)N[C@@H](C)C(=O)N[C@@H](CCCCNC(=O)CC(C)C)C(=O)N[C@@H](C)C(=O)O | 94 | 76 | 12 | 30
31 | CNC(=O)[C@H](C)NC(=O)[C@H](CCCCNC(=O)C(C)(C)C)NC(=O)[C@H](C)NC(C)=O | 82 | 77 | 40 | 66
32 | CC(=O)N[C@@H](C)C(=O)N[C@@H](CCCCNC(C)=S)C(=O)N[C@@H](C)C(=O)O | 100 | 96 | 0.24 | 9.8
33 | C/C=C/C(=O)NCCCC[C@H](NC(=O)[C@H](C)NC(C)=O)C(=O)N[C@@H](C)C(=O)OC | 20 | 9 | – | –
34 | CNC(=O)[C@H](C)NC(=O)[C@H](CCCCNC(=O)c1ccc(N(C)C)cc1)NC(=O)[C@H](C)NC(C)=O | 39 | 34 | – | –
35 | C/C=C(\C)C(=O)NCCCC[C@H](NC(=O)[C@H](C)NC(C)=O)C(=O)N[C@@H](C)C(=O)OC | 39 | 39 | – | –
36 | COC(=O)[C@H](C)NC(=O)[C@H](CCCCNC(=O)N(C)C)NC(=O)[C@H](C)NC(C)=O | 24 | 13 | – | –
